Experimental data gathered from unrelated publications.
Compare with care: the assays were run in different laboratories.
CDK2: Cyclin-dependent kinase 2 (CDK2, Homo sapiens, UniProt P24941)
CDK2 with cyclin E: Cyclin-dependent kinase 2, with cyclin E (CDK2, Homo sapiens, UniProt P24941)
CDK2 with cyclin A: Cyclin-dependent kinase 2, with cyclin A (CDK2, Homo sapiens, UniProt P24941)

`Cn1cc(Cl)c2c(Oc3c(F)cc(Nc4cc(Cl)nc(N)n4)cc3F)ccnc21` gave a remaining binding of 100% (CDK2; cell-free assay; competition with immobilised ligand; 0.1 µM).
`CCC1(CC)NC(=O)c2c(c3ccc(Cl)c(Cl)c3n2C)C1C#N` (stereo not drawn) has a ΔTm of -0.4 °C (CDK2; thermal stability; DSF; 10 µM).
`CCC(=O)N[C@@H]1CC[C@H](C(=O)N(C)c2ccc(-c3nc4ccccc4o3)cc2)C1` gave a remaining binding of 100% (CDK2; cell-free assay; competition with immobilised ligand; 1 µM).
With `O=C1NC(=O)c2cc(Nc3ccc(F)cc3)c(Nc3ccc(F)cc3)cc21` the remaining signal was 94.3% (CDK2 with cyclin E; cell-free assay; 0.5 µM).
`Cc1ccc(C(=O)NCc2ccsc2)cc1C#Cc1cn(C(C)C)c2ncnc(N)c12` has an activity vs control of 94% (CDK2 with cyclin A; enzyme activity; inhibitor; 1 µM).
`CCN1CCC2(CC1)NC(=O)c1c(c3ccc(Cl)c(Cl)c3n1C)C2C#N` (racemic) gave a ΔTm of 0 °C (CDK2; thermal stability; DSF; 10 µM).
`COc1cc(/C=C/C(=O)CC(=O)/C=C/c2ccc(O)c(OC)c2)ccc1O` has an activity vs control of 107% (CDK2 with cyclin A; enzyme activity; inhibitor; 1 µM).
`COc1cc(OC)c(C=C2C(O)=Nc3ccccc32)c(OC)c1` gave a remaining signal of 96.3% (CDK2 with cyclin A; cell-free assay; 0.5 µM).
`Cn1c2c(c3ccccc31)C(C#N)C(C)(C)NC2=O` (stereo not drawn) has a ΔTm of -0.1 °C (CDK2; thermal stability; DSF; 10 µM).
`Cc1cc(NC(=O)c2cccc3cc(-c4cccc5[nH]nc(N)c45)ccc23)ccc1F` gave an activity vs control of 100% (CDK2 with cyclin A; enzyme activity; inhibitor; 0.1 µM).
For `Cn1c2c(c3ccc(Cl)c(Cl)c31)C(C#N)C1(CCOCC1)NC2=O` (stereo not drawn), the ΔTm was 0 °C (CDK2; thermal stability; DSF; 10 µM).
For `N#Cc1c(NC(=O)c2cccc3ccccc23)sc2c1CCCC2`, the remaining signal was 100% (CDK2 with cyclin A; cell-free assay; 0.5 µM).
With `Cc1sc(C(=O)NC2COC2)cc1-n1cc(NC(=O)Nc2c(F)cccc2Cl)cn1` the remaining activity was 105% (Cyclin-dependent kinase 2, with cyclin O (CDK2, Homo sapiens, UniProt P24941); enzyme activity; inhibitor; 10 µM).
`CN(C(=O)c1ccccc1)c1cc(N(C)c2ccc3c(c2)CCc2ccc(C(=O)NCCN4CCOCC4)cc2C3=O)ccc1F` has a remaining binding of 96% (CDK2; cell-free assay; competition with immobilised ligand; 1 µM).
`CC(C)c1ccc(NC(=O)c2cccs2)c(-c2nc3ccccc3[nH]c2=O)c1` gave an activity vs control of 98% (CDK2 with cyclin E; enzyme activity; inhibitor; 1 µM).
`FC(F)(F)Oc1cccc(-c2cnc3ccc(-c4ccncc4)nn23)c1` has an activity vs control of 10% (CDK2 with cyclin A; enzyme activity; inhibitor; radiometric; 5 µM).
`O=C(Nc1cccnn1)N1CC(C/C=C/c2cncc(Oc3ccc(C(F)(F)F)cn3)n2)C1` has a remaining binding of 100% (CDK2; cell-free assay; competition with immobilised ligand; 1 µM).
With `N#CC1c2c([nH]c3c(Cl)c(Cl)ccc23)C(=O)NC12CCCCC2` (racemic) the ΔTm was -0.6 °C (CDK2; thermal stability; DSF; 10 µM).
`O=C(N[C@H]1CCCCC/C=C\C2C[C@@]2(C(=O)O)NC(=O)[C@@H]2C[C@@H](Oc3ccncc3)CN2C1=O)OC1CCCC1` (stereo partly drawn) has a remaining binding of 87% (CDK2; binding; competition with immobilised ligand; 1 µM).
For `Cn1c2c(Cl)c(Cl)ccc2c2cc(N)[nH]c(=O)c21`, the ΔTm was 2.2 °C (CDK2; thermal stability; DSF; 10 µM).
`CC(C)[C@H](CO)Nc1nc(Nc2cccc(Cl)c2)c2ncn(C(C)C)c2n1` gave a remaining signal of 9.88% (CDK2 with cyclin E; cell-free assay; 0.5 µM).
For `Nc1ncnc2occ(-c3ccc(NC(=O)Nc4cc(C(F)(F)F)ccc4F)cc3)c12`, the remaining signal was 0.1% (CDK2; cell-free assay; inhibitor; 20 µM).
`O=C1Nc2ccc(Cl)cc2C1=Cc1cc(Cl)c(O)c(Cl)c1` has a remaining signal of 90% (CDK2 with cyclin E; cell-free assay; 0.5 µM).
The remaining activity of `CC(C)(O)[C@H]1CC[C@H](Nc2ccc3ncc(-c4cccc(C(F)(F)F)c4)n3n2)CC1` is reported as 78.5% (Cyclin-dependent kinase 2, with cyclin A1 (CDK2, Homo sapiens, UniProt P24941); enzyme activity; inhibitor; 1 µM).
`CCS(=O)(=O)c1cc2cc(C[C@@](O)(CC(C)(C)c3ccc(F)cc3C(N)=O)C(F)(F)F)[nH]c2cn1` has a remaining binding of 96% (CDK2; cell-free assay; competition with immobilised ligand; 1 µM).
`O=C(Nc1cnn(-c2csc(C(=O)NC3COC3)c2)c1)Nc1ccccc1Cl` gave a remaining activity of 93.6% (CDK2 with cyclin A; enzyme activity; inhibitor; 5 µM).
The remaining binding of `CS(=O)(=O)c1cc(C2(NC(=O)c3cncc4c3cnn4-c3ccc(F)cc3)CC2)ccn1` is reported as 94% (CDK2; cell-free assay; competition with immobilised ligand; 1 µM).
With `CS(=O)(=O)CCNCc1ccc(-c2ccc3ncnc(Nc4ccc(OCc5cccc(F)c5)c(Cl)c4)c3c2)o1` the remaining signal was 98.8% (CDK2 with cyclin E; cell-free assay; 0.5 µM).
With `Cc1ccc(NC(=O)c2ccc(C)c(C(F)(F)F)c2)cc1C#Cc1nn(C2CCC(O)CC2)c2ncnc(N)c12` (stereo not drawn) the remaining signal was 102% (CDK2 with cyclin E; cell-free assay; 10 µM).
For `COc1cc2c(cc1OC)-c1[nH]nc(Nc3cccc(F)c3)c1C2`, the remaining signal was 87.5% (CDK2 with cyclin A; cell-free assay; 0.5 µM).
With `Cc1nc(N2CC[C@@H](O)C2)ncc1-c1cc(C(F)(F)F)cc2[nH]ncc12` the remaining binding was 94% (CDK2; binding; competition with immobilised ligand; 1 µM).
For `O=C1Cc2c([nH]c3ccc([N+](=O)[O-])cc23)-c2ccccc2N1`, the remaining signal was 8.37% (CDK2 with cyclin A; cell-free assay; 0.5 µM).
For `O=C(Nc1cnn(-c2csc(C(=O)NC3COC3)c2)c1)Nc1c(F)cccc1Cl`, the remaining activity was 98.9% (Cyclin-dependent kinase 2, with cyclin E2 (CDK2, Homo sapiens, UniProt P24941); enzyme activity; inhibitor; 5 µM).
